Results taken from ChEMBL document CHEMBL1156921, “Synthesis and anti-leishmanial activity of heterocyclic betulin derivatives” (Bioorg Med Chem, 2010).

How the values were obtained:
Leishmania donovani [1] = experiment: Antiparasitic activity against Leishmania donovani MHOM/SD/1962/1S-Cl2d axenic amastigotes at 50 uM by alamar blue assay; type: functional
Leishmania donovani [2] = experiment: Antiparasitic activity against Leishmania donovani MHOM/SD/1962/1S-Cl2d axenic amastigotes at 1 uM by alamar blue assay; type: functional
[3] = Cytotoxicity against human THP1 cells at 25 uM after 48 hrs by alamar blue assay; type: cell-based; details: THP-1 cells, read-out: INH
Outline: (§1)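 THP-1 cells in complete RPMI-1640, 10% FCS, added to compounds in medium with DMSO, triplicate, 48 h at 37 °C, 5% CO2; alamarBlue added, 3 h further incubation, fluorescence ex 544/em 590 nm; % growth inhibition.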

Leishmania donovani [4] = experiment: Antiparasitic activity against Leishmania donovani MHOM/SD/1962/1S-Cl2d amastigotes in human THP1 cells at 12.5 uM after 48 hrs by microplate reader; type: functional; details: THP-1, 48 h
Leishmania donovani [5] = experiment: Antiparasitic activity against Leishmania donovani MHOM/SD/1962/1S-Cl2d amastigotes in human THP1 cells at 25 uM after 48 hrs by microplate reader; type: functional; details: THP-1, 48 h
[6] = Cytotoxicity against human THP1 cells at 50 uM after 48 hrs by alamar blue assay; type: cell-based; details: THP-1 cells, read-out: INH; outline: as §1
[7] = Cytotoxicity against human THP1 cells at 12.5 uM after 48 hrs by alamar blue assay; type: cell-based; details: THP-1 cells, read-out: INH; outline: as §1
Leishmania amazonensis [8] = experiment: Antiparasitic activity against Leishmania amazonensis assessed as survival index at 68 uM; type: functional
[9] = Toxicity against peritoneal macrophages assessed as survival induces at 68 uM; type: cell-based, Peritoneal macrophage cell; details: read-out: Survival
Leishmania amazonensis [10] = experiment: Antiparasitic activity against Leishmania amazonensis assessed as survival index at 136 uM; type: functional
[11] = Toxicity against peritoneal macrophages assessed as survival induces at 136 uM; type: cell-based, Peritoneal macrophage cell; details: read-out: Survival
Leishmania donovani [12] = experiment: Antiparasitic activity against Leishmania donovani MHOM/SD/1962/1S-Cl2d axenic amastigotes at 15 uM by alamar blue assay; type: functional
Leishmania donovani [13] = experiment: Antileishmanial activity against Leishmania donovani promastigotes; type: functional, organism-based
Leishmania donovani [14] = experiment: Antileishmanial activity against Leishmania donovani infected golden hamster assessed as reduction of parasite burden at 10 mg/kg after 6 weeks; type: functional; design: scale not given: the % may be the effect or the level left
Leishmania donovani [15] = experiment: Antileishmanial activity against Leishmania donovani amastigotes; type: functional, organism-based
Leishmania donovani [16] = experiment: Antiparasitic activity against Leishmania donovani MHOM/SD/1962/1S-Cl2d amastigotes in human THP1 cells at 50 uM after 48 hrs by microplate reader; type: functional; details: THP-1, 48 h

Compound CC(=O)OC[C@]12CC[C@]3(C(C)C)C1=C1[C@H](C[C@@H]4[C@@]5(C)CC[C@H](OC(C)=O)C(C)(C)[C@@H]5CC[C@@]4(C)[C@]1(C)CC2)n1c(=O)n(-c2ccc(C(C)=O)cc2)c(=O)n13 has an inhibition at 50 µM (Leishmania donovani [1]) of 45%.

CC(=O)OC[C@]12CC[C@]3(C(C)C)C1=C1[C@H](C[C@@H]4[C@@]5(C)CC[C@H](OC(C)=O)C(C)(C)[C@@H]5CC[C@@]4(C)[C@]1(C)CC2)n1c(=O)n(-c2ccc(Cl)cc2)c(=O)n13 showed an inhibition at 50 µM (Leishmania donovani [1]) of 30%.

CC(=O)OC[C@]12CC[C@]3(C(C)C)C1=C1[C@H](C[C@@H]4[C@@]5(C)CC[C@H](OC(C)=O)C(C)(C)[C@@H]5CC[C@@]4(C)[C@]1(C)CC2)n1c(=O)n(Cc2ccccc2)c(=O)n13 gave an inhibition at 50 µM (Leishmania donovani [1]) of 25%.

COc1cccc(-n2c(=O)n3n(c2=O)[C@]2(C(C)C)CC[C@]4(COC(C)=O)CC[C@]5(C)C(=C42)[C@@H]3C[C@@H]2[C@@]3(C)CC[C@H](OC(C)=O)C(C)(C)[C@@H]3CC[C@]25C)c1 gave an inhibition at 50 µM (Leishmania donovani [1]) of 44%.

Compound CCCCn1c(=O)n2n(c1=O)[C@]1(C(C)C)CC[C@]3(COC(C)=O)CC[C@]4(C)C(=C31)[C@@H]2C[C@@H]1[C@@]2(C)CC[C@H](OC(C)=O)C(C)(C)[C@@H]2CC[C@]14C has an inhibition at 50 µM (Leishmania donovani [1]) of 49%.

With CC(C)[C@@]12CC[C@]3(CO)CC[C@]4(C)C(=C31)[C@H](C[C@@H]1[C@@]3(C)CC[C@H](O)C(C)(C)[C@@H]3CC[C@]14C)n1c(=O)n(-c3ccccc3)c(=O)n12 the inhibition at 50 µM (Leishmania donovani [1]) was 48%.

With C[C@@H]1[C@H](O)[C@@H](C)/C=C/C=C/C=C/C=C/C=C/C=C/C=C/[C@H](O[C@@H]2O[C@H](C)[C@@H](O)[C@H](N)[C@@H]2O)C[C@@H]2O[C@](O)(C[C@@H](O)C[C@@H](O)[C@H](O)CC[C@@H](O)C[C@@H](O)CC(=O)O[C@H]1C)C[C@H](O)[C@H]2C(=O)O [AMPHOTERICIN B] the inhibition at 1 µM (Leishmania donovani [2]) was > 90%.

Compound CC(C)[C@@]12CC[C@]3(COC(=O)c4ccccc4)CC[C@]4(C)C(=C31)[C@H](C[C@@H]1[C@@]3(C)CC[C@H](OC(=O)c5ccccc5)C(C)(C)[C@@H]3CC[C@]14C)n1c(=O)n(-c3ccccc3)c(=O)n12 has an inhibition at 50 µM (Leishmania donovani [1]) of 0%.

Compound CC(=O)OC[C@]12CC[C@]3(C(C)C)C1=C1[C@H](C[C@@H]4[C@@]5(C)CC[C@H](OC(C)=O)C(C)(C)[C@@H]5CC[C@@]4(C)[C@]1(C)CC2)n1c(=O)[nH]c(=O)n13 has a cytotoxicity at 48 h, 25 µM [3] of 2.4%, an inhibition at 12.5 µM (Leishmania donovani [4]) of 4.8% and an inhibition at 25 µM (Leishmania donovani [5]) of 55%. It also gave a cytotoxicity at 48 h, 50 µM [6] of 97%, an inhibition at 50 µM (Leishmania donovani [1]) of 88% and a cytotoxicity at 48 h, 12.5 µM [7] of 0%.

CC(=O)OC[C@]12CC[C@]3(C(C)C)C1=C1[C@H](C[C@@H]4[C@@]5(C)CC[C@H](OC(C)=O)C(C)(C)[C@@H]5CC[C@@]4(C)[C@]1(C)CC2)n1c(=O)n(-c2cccc4ccccc24)c(=O)n13 gave an inhibition at 50 µM (Leishmania donovani [1]) of 58%.

CCn1c(=O)n2n(c1=O)[C@]1(C(C)C)CC[C@]3(COC(C)=O)CC[C@]4(C)C(=C31)[C@@H]2C[C@@H]1[C@@]2(C)CC[C@H](OC(C)=O)C(C)(C)[C@@H]2CC[C@]14C showed a cytotoxicity at 48 h, 25 µM [3] of 13%, an inhibition at 12.5 µM (Leishmania donovani [4]) of 0% and an inhibition at 25 µM (Leishmania donovani [5]) of 53%. For the same compound, the cytotoxicity at 48 h, 50 µM [6] was 48%, the inhibition at 50 µM (Leishmania donovani [1]) was 88% and the cytotoxicity at 48 h, 12.5 µM [7] was 8.5%.

CC(=O)OC[C@]12CC[C@]3(C(C)C)C1=C1[C@H](C[C@@H]4[C@@]5(C)CC[C@H](OC(C)=O)C(C)(C)[C@@H]5CC[C@@]4(C)[C@]1(C)CC2)n1c(=O)n(C)c(=O)n13 gave a cytotoxicity at 48 h, 25 µM [3] of 78%, an inhibition at 12.5 µM (Leishmania donovani [4]) of 60% and a cytotoxicity at 48 h, 50 µM [6] of 94%. It also gave an inhibition at 50 µM (Leishmania donovani [1]) of 98% and a cytotoxicity at 48 h, 12.5 µM [7] of 39%.

Compound CC(C)[C@@]12CC[C@]3(COC(=O)C4CCCCC4)CC[C@]4(C)C(=C31)[C@H](C[C@@H]1[C@@]3(C)CC[C@H](OC(=O)C5CCCCC5)C(C)(C)[C@@H]3CC[C@]14C)n1c(=O)n(C(C)(C)C)c(=O)n12 has an inhibition at 50 µM (Leishmania donovani [1]) of 4.8%.

Work on C=C(C)[C@@H]1CC[C@]2(C=O)CC[C@]3(C)[C@H](CC[C@@H]4[C@@]5(C)CC[C@H](O)C(C)(C)[C@@H]5CC[C@]43C)[C@@H]12 [BETULINALDEHYDE] yielded a survival at 68 µM (Leishmania amazonensis [8]) of 42%, a viability at 68 µM [9] of 80% and a survival at 136 µM (Leishmania amazonensis [10]) of 12%. It also gave a viability at 136 µM [11] of 70%.

With CC(C)C(=O)OC[C@]12CC[C@]3(C(C)C)C1=C1[C@H](C[C@@H]4[C@@]5(C)CC[C@H](OC(=O)C(C)C)C(C)(C)[C@@H]5CC[C@@]4(C)[C@]1(C)CC2)n1c(=O)n(C)c(=O)n13 the inhibition at 15 µM (Leishmania donovani [12]) was 19%.

CC(C)[C@@]12CC[C@]3(COC(=O)C4CCCCC4)CC[C@]4(C)C(=C31)[C@H](C[C@@H]1[C@@]3(C)CC[C@H](OC(=O)C5CCCCC5)C(C)(C)[C@@H]3CC[C@]14C)n1c(=O)n(C)c(=O)n12 gave an inhibition at 50 µM (Leishmania donovani [1]) of 5.5%.

With C=C(C)[C@@H]1CC[C@]2(C(=O)O)CC[C@]3(C)[C@H](CC[C@@H]4[C@@]5(C)CC[C@H](O)C(C)(C)[C@@H]5CC[C@]43C)[C@@H]12 [BETULINIC ACID] the IC50 (Leishmania donovani [13]) was 2.6 µM, the Activity (Leishmania donovani [14]) was 92% and the IC50 (Leishmania donovani [15]) was 4.1 µM.

CCCC(=O)OC[C@]12CC[C@]3(C(C)C)C1=C1[C@H](C[C@@H]4[C@@]5(C)CC[C@H](OC(=O)CCC)C(C)(C)[C@@H]5CC[C@@]4(C)[C@]1(C)CC2)n1c(=O)n(C)c(=O)n13 showed an inhibition at 15 µM (Leishmania donovani [12]) of 26%.

For CCC(=O)OC[C@]12CC[C@]3(C(C)C)C1=C1[C@H](C[C@@H]4[C@@]5(C)CC[C@H](OC(=O)CC)C(C)(C)[C@@H]5CC[C@@]4(C)[C@]1(C)CC2)n1c(=O)n(C)c(=O)n13, the cytotoxicity at 48 h, 25 µM [3] was 15%, the inhibition at 50 µM (Leishmania donovani [16]) was 83% and the inhibition at 12.5 µM (Leishmania donovani [4]) was 18%. The inhibition at 25 µM (Leishmania donovani [5]) was 55%, the cytotoxicity at 48 h, 50 µM [6] was 16% and the inhibition at 50 µM (Leishmania donovani [1]) was 93%. It also gave a cytotoxicity at 48 h, 12.5 µM [7] of 5%.

CC(C)[C@@]12CC[C@]3(CO)CC[C@]4(C)C(=C31)[C@H](C[C@@H]1[C@@]3(C)CC[C@H](O)C(C)(C)[C@@H]3CC[C@]14C)n1c(=O)n(C)c(=O)n12 showed an inhibition at 50 µM (Leishmania donovani [1]) of 50%.

With CC(=O)OC[C@]12CC[C@]3(C(C)C)C1=C1[C@H](C[C@@H]4[C@@]5(C)CC[C@H](OC(C)=O)C(C)(C)[C@@H]5CC[C@@]4(C)[C@]1(C)CC2)n1c(=O)n(-c2ccc(F)cc2)c(=O)n13 the inhibition at 50 µM (Leishmania donovani [1]) was 48%.

Work on CC(C)[C@@]12CC[C@]3(COC(=O)c4ccccc4)CC[C@]4(C)C(=C31)[C@H](C[C@@H]1[C@@]3(C)CC[C@H](OC(=O)c5ccccc5)C(C)(C)[C@@H]3CC[C@]14C)n1c(=O)n(C)c(=O)n12 yielded an inhibition at 50 µM (Leishmania donovani [1]) of 0%.

CC(=O)OC[C@]12CC[C@]3(C(C)C)C1=C1[C@H](C[C@@H]4[C@@]5(C)CC[C@H](OC(C)=O)C(C)(C)[C@@H]5CC[C@@]4(C)[C@]1(C)CC2)n1c(=O)n(-c2cccc([N+](=O)[O-])c2)c(=O)n13 gave an inhibition at 50 µM (Leishmania donovani [1]) of 30%.

In the case of CC(=O)OC[C@]12CC[C@]3(C(C)C)C1=C1[C@H](C[C@@H]4[C@@]5(C)CC[C@H](OC(C)=O)C(C)(C)[C@@H]5CC[C@@]4(C)[C@]1(C)CC2)n1c(=O)n(-c2ccccc2)c(=O)n13, the inhibition at 50 µM (Leishmania donovani [1]) is reported as 36%.

Compound CC(=O)OC[C@]12CC[C@]3(C(C)C)C1=C1[C@H](C[C@@H]4[C@@]5(C)CC[C@H](OC(C)=O)C(C)(C)[C@@H]5CC[C@@]4(C)[C@]1(C)CC2)n1c(=O)n(-c2ccc4c(c2)CCC4)c(=O)n13 has an inhibition at 50 µM (Leishmania donovani [1]) of 23%.
